This is a sample that favours compounds with a hit; in the whole collection about 1.3% have one here.
Cardiac RTF inh – cardiac RTF calcium desensitization; inhibition, % at 7.15 µM; 0.12% of 340,000 active; IANBD-labeled cardiac RTF, Ca2+ fluorescence; P19429+P45379;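 active means inhibition above the mean inhibition of all tested compounds plus 3 SD, cut at about 17% in these data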;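 further: assay run at fixed EC70 calcium of 1.6 mM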
CAL PDZ FP-1 – blocks peptide binding to human CAL PDZ domain | Q9HD26 | purified CAL PDZ, TMR-peptide fluorescence polarization, 1 h | inhibition, % at 20 µM | 0.02% of 330,000 active | AID 504414;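 active means highest replicate inhibition of at least 40%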;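 further: plate controls were DMSO neutral control wells for no effect and unlabeled competitor peptide control wells for full effect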
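Material: tagged CAL PDZ domain; buffer or medium: 25 mM sodium phosphate pH 7.4, 150 mM NaCl, TCEP, IgG, Thesit; compound dosing: single point, 20 µM; schedule: 1 h incubation at room temperature before polarization reading; measured by: FP readout, S and P plane fluorescence; read-out basis: percent inhibition from loss of millipolarization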
LANA DNA inh – blocks KSHV LANA C-terminal domain binding to DNA; inhibition, % at 9 µM; MBP-C-LANA/FAM-LBS DNA binding, fluorescence polarization; 0.078% of 340,000 active;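 active means highest replicate inhibition at or above 60% at 9 µM, even if other replicates fall short; inactive means all replicates below 60% inhibition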;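 further: 0% = neutral control wells and 100% = 4 µM acridine orange control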
Keap1 Nrf2 FP – Keap1-Nrf2 (human) interaction inhibition. 0.15% of 340,000 active. inhibition, % at 9.4 µM. Keap1 Kelch-Nrf2 peptide fluorescence polarization, 1536-well. Q14145; in the data active means inhibition above about 12%; inconclusive means no clear call, values can overlap the other calls; inactive means below about 7.3%;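 further: human Keap1 Kelch domain with fluorescein labeled Nrf2 9mer peptide probe; 0% = neutral control wells and 100% = peptide positive control; higher means more block of Keap1 binding to Nrf2 peptide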
Target sequence (Q14145 whole entry, looked up, the tested form may be a part): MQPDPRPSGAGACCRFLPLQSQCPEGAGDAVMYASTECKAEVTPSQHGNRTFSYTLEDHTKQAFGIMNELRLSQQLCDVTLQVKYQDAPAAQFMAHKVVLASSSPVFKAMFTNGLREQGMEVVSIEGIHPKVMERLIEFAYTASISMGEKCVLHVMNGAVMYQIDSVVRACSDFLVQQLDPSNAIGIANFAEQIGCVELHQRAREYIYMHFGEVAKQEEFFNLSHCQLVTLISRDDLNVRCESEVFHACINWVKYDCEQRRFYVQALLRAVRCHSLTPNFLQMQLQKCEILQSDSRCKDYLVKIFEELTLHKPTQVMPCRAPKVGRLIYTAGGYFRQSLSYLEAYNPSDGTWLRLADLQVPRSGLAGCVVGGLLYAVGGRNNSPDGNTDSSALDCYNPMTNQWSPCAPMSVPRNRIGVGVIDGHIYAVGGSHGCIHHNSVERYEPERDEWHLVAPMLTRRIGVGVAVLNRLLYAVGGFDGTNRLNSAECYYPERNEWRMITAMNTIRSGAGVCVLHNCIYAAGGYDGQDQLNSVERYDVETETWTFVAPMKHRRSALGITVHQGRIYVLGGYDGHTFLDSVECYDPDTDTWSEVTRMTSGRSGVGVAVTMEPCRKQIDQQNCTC
CAL PDZ FP-2 – blocks peptide binding to the human CAL PDZ domain; 0.92% of 300,000 active; inhibition, % at 24.9 µM; AID 602252; purified CAL PDZ, TMR-peptide fluorescence polarization, 1 h; Q9HD26;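 active means mean inhibition of at least 30% with at least half of replicates also reaching 30%; inconclusive means no clear call, values can overlap the other calls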;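 further: 0% = DMSO neutral control and 100% = excess unlabeled competitor peptide PRC23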
cardiac RTF act – cardiac RTF calcium sensitization; P19429+P45379; IANBD-labeled TnC RTF fluorescence at EC20 calcium; 0% EC20 calcium, 100% full calcium; activation, % at 7.2 µM; 0.24% of 340,000 active;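 active means activation above the mean over all tested compounds plus 3 SD, cut at about 30% in these data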;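 further: rise in fluorescence read as greater calcium sensitivity of cardiac thin filaments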
Starred values were filed as active, the others as inactive; i = inactive; ? = inconclusive; . = not tested or not shown; + = active, no number.

SMILES	Cardiac RTF inh	CAL PDZ FP-1	LANA DNA inh	Keap1 Nrf2 FP	CAL PDZ FP-2	cardiac RTF act
O=C1Cc2cc(S(=O)(=O)Nc3cccc([N+](=O)[O-])c3)cc3c2N1CCC3	0	-3	1	0	5	-2
Cc1ccsc1C(=O)NNC(=O)c1cccc(S(=O)(=O)N2CCCC2)c1	-5	0	-1	-3	83*	-3
COc1ccccc1CNC(=O)COC(=O)c1cc(=O)c2ccccc2o1	0	-1	-3	-2	.	-5
CC1(OC(=O)C2CCCC2)C(=O)C=C2C=C(c3ccsc3)OC=C2C1=O (centres undefined)	-13	-1	78*	-2	-5	-5
CC(C)[C@H](NC(=O)[C@@H]1CSC2c3ccccc3C(=O)N21)C(=O)NC1CCCCC1 (some centres undefined)	-3	-3	1	3	-3	0
CC(C)(C)OC(=O)N1CCCC(C(=O)Nc2ccc(C(=O)N3CCCC3)cc2)C1 (centres undefined)	5	0	1	-2	-2	1
CC(C)NC(=O)C1CCN(C2CCN(Cc3nc(C(C)C)cs3)CC2)CC1	9	-2	-1	1	.	0
CC(=O)c1ccc(N2CCN(C(=O)c3cc(S(=O)(=O)N4CCOCC4)ccc3C)CC2)cc1	-6	-2	-1	-5	-2	-1
Cc1noc(C)c1S(=O)(=O)N(CC(=O)NCc1ccc(F)cc1)c1ccc(C(C)C)cc1	-12	-3	3	-1	44*	2
O=C1c2ccccc2C(=O)N1CC(O)Cn1nnc2ccccc21 (centres undefined)	-1	-1	-1	1	1	-1
Cc1cc(C)nc(NCC(O)CNc2ccccc2C)n1 (centres undefined)	6	-1	-1	1	62*	-1
CC1CCCN(C(=O)CN(c2ccccc2)S(=O)(=O)c2ccc(F)cc2)C1 (centres undefined)	-8	0	1	1	-2	2
Cc1ccc(C)c(S(=O)(=O)N2CCCOC2CNC(=O)C(=O)NCCN2CCOCC2)c1 (centres undefined)	-2	-1	-1	-1	-3	-1
COc1ccc(OC)c(-c2c3cc(O)c(=O)cc-3oc3cc(O)c(O)cc23)c1	i	87*	167*	+	57*	+
Cc1ccc(-n2ncc3c2CCCC3NC(=O)CCc2c(C)noc2C)cc1C (centres undefined)	4	-1	0	-1	33*	-6
COc1ccc(-c2nc(CS(=O)CC(=O)NC(C)CCc3ccccc3)c(C)o2)cc1OC (centres undefined)	-1	0	-1	-4	45*	-6
CC(C(=O)Nc1ccc(S(=O)(=O)N2CCCC2)cc1)N1CCCC(C(N)=O)C1 (centres undefined)	-4	-3	1	0	-5	0
CC(C)n1cc(/C=C/c2cc[n+](C)cc2)c2ccccc21	-475	-3	-30	-222	-4	344*
CCn1cc(/C=N\NC(=O)c2csc3ccccc23)c(C)n1	-3	.	-2	1	32*	3
CCN(CC)c1ccc(N2C(=O)CSC2=S)cc1	-9	-4	6	5	45*	1
O=C(Nc1cccc(C(F)(F)F)c1)Oc1ccc(Cl)c2cccnc12	-6	-1	-2	0	35*	2
CC1(OC(=O)C2CCCC2)C(=O)C=C2C=C(c3ccsc3)N(C3CCCC3)C=C2C1=O (centres undefined)	1	-2	0	-3	-4	8
O=[N+]([O-])c1ccc(C2=NN(CCO)C(=Nc3ccc(OC(F)(F)F)cc3)SC2)cc1	-7	0	0	0	31*	3
CCN(CC)CCN1C(=O)C(=O)/C(=C(/O)c2c(C)[nH]c(C(=O)OC)c2C)C1c1cccnc1 (centres undefined)	4	1	0	0	44*	-3
COc1ccc(/C=C2\Oc3cc(OCC(=O)N4CCC[C@H]4C(=O)O)ccc3C2=O)c(OC)c1	-44	-1	-11	-44	-2	30*
SMILES	Cardiac RTF inh	CAL PDZ FP-1	LANA DNA inh	Keap1 Nrf2 FP	CAL PDZ FP-2	cardiac RTF act
CC[C@]12c3[nH]c4cc(CCC(=O)N(C)C)ccc4c3CCN1C(=O)[C@@H](CC(=O)NCCCOC)C[C@@H]2C(=O)N1CCN(C(=O)C2CC2)CC1	-2	0	0	-3	32*	0
CCOc1ccc(NC(=O)CC2C(=O)N(c3cccc(OC)c3)C(=O)N2CCOC)cc1 (centres undefined)	0	-2	-1	-1	59*	5
COc1ccc(NS(=O)(=O)c2ccc(O)c(C(=O)OCC(=O)N3CC(C)OC(C)C3)c2)cc1 (centres undefined)	4	0	0	0	.	1
CCN(C(=O)Cn1nc(C)n2c(cc3cc(C)ccc32)c1=O)c1ccccc1	-6	-2	-1	-1	.	-5
CCCCNC(=O)CCc1c(C)nc2nc(-c3cc(OC)cc(OC)c3)nn2c1C	2	-2	0	0	-22	8
CC(C)c1csc(CN2CCC(N3CCC(C(=O)NCC4CCCO4)CC3)CC2)n1 (centres undefined)	-9	0	1	2	39*	2
COC(=O)CNc1cccc(C(F)(F)F)c1	-11	17	-3	0	75*	0
CC(=O)c1ccc(OCc2cc(C(=O)NCCn3nc(C)cc3C)no2)cc1	-3	-2	-2	-4	-1	3
CCN(C(=O)c1ccc(=O)n(C)n1)c1c(N)n(Cc2ccccc2)c(=O)[nH]c1=O	-7	1	0	0	38*	-2
CCCCN(C)C1=CC2=CC(=C(C#N)C#N)CCC2CC1 (centres undefined)	i	0	-18	-129	2	+
CCOc1ccccc1N=Nc1c(C)[nH]n(C(N)=S)c1=O	-12	.	3	1	37*	0
COc1ccc(OC)c(/C=C2\Oc3cc(OCC(=O)N4CCC[C@H]4C(=O)O)ccc3C2=O)c1	-8	0	-2	0	3	7
COc1ccc(C(=O)NCc2nnc(SCC(=O)Nc3ccccc3OC)o2)cc1	-4	-1	1	-3	56*	-4
O=C(NC(C(=O)c1ccccc1)c1ccccc1)c1ccccc1 (centres undefined)	-1	0	-1	-7	38*	1
Cc1ccc(C)c(OCC(=O)Nc2ccc3c(c2)OCO3)c1	-8	-1	0	-6	-3	-12
CC(O)CNCCNCc1cccs1 (centres undefined)	-10	14	2	5	47*	-1
O=C(NCc1nnc(SCC(=O)N2CCN(c3ccccc3)CC2)o1)c1c(F)cccc1Cl	-6	-1	2	0	-2	7
Cn1c(N)c(N=O)c(=O)n(C)c1=S	0	-1	0	-2	-3	-1
CC(Oc1ccccc1)C(=O)N1CCc2ccccc2C1 (centres undefined)	-3	0	-1	-2	.	-2
CCSc1nnc(-c2sc3nnc(-c4ccccc4)c(-c4ccccc4)c3c2N)o1	-31	-3	5	-5	7	83*
COc1cccc(NS(=O)(=O)c2ccc3c(c2)C2C=CCC2C(c2ccc(C(=O)O)cc2)N3)c1 (centres undefined)	11	1	104*	7	-4	-22
CN1C2CCC1/C(=C\c1ccc(F)cc1)C(=O)/C2=C/c1ccc(F)cc1	11	-1	-1	1	-3	-3
